# Source: ChEMBL document CHEMBL5303300, “EUbOPEN Chemogenomics Library - Multiplex” (2023)
# Where “and” joins values, the source holds several entries; their conditions need not be identical. Identical values can stand only once.
# Test system: U2OS
# Experiment: Multiplex assay against U2OS
# Type: toxicity, cell-based
# Settings: human, number of replicates 2
# Outline: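 Compound was added to live cells that had been stained at seeding with Hoechst33342, BioTracker Green Microtubule Cytoskeleton Dye, MitoTracker Red and Annexin V Alexa Fluor 680, and imaging followed on a CQ1 microscope at 37°C and 5% CO2. CellPathfinder machine-learning gating divided cells into Hoechst high-intensity objects or normal cells, normal cells into healthy, pyknosed or fragmented nuclei, and pyknosed cells into mitotic or apoptotic. Tubulin, mitochondrial-mass and membrane-permeability phenotypes are per cents of healthy-nucleus cells.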
# [1] = 12 h, 1 µM, compound concentration 1 uM
# [2] = 12 h, 10 µM, compound concentration 10 uM
# [3] = 24 h, 1 µM, compound concentration 1 uM
# [4] = 24 h, 10 µM, compound concentration 10 uM
# [5] = 48 h, 1 µM, compound concentration 1 uM
# [6] = 48 h, 10 µM, compound concentration 10 uM
compound,measurement,setting,value
Cn1cc(-c2ccc(-c3cncc(Cl)c3N3CCC4(CCNC4=O)CC3)cc2)cn1,Population Apoptotic (%),[1],56% and 66%
same,Population Healthy Nuclei (%),[1],86% and 64%
same,Population Hoechst High Intensity Objects (%),[1],0%
same,Population Membrane Permeable-Phenotype (%),[1],3% and 7%
same,Population Mitochondria Different-Phenotype (%),[1],1% and 0%
same,Population Mitotic Cells (%),[1],43% and 33%
same,Population Normal (%),[1],99% and 100%
same,Population Pyknosed Nuclei (%),[1],8% and 7%
same,Population Tubulin-Different-Phenotype (%),[1],64% and 40%
same,Population Apoptotic (%),[2],100% and 50%
same,Population Healthy Nuclei (%),[2],61% and 79%
same,Population Hoechst High Intensity Objects (%),[2],0%
same,Population Membrane Permeable-Phenotype (%),[2],19% and 10%
same,Population Mitochondria Different-Phenotype (%),[2],0% and 6%
same,Population Normal (%),[2],100%
same,Population Pyknosed Nuclei (%),[2],9% and 14%
same,Population Tubulin-Different-Phenotype (%),[2],23% and 36%
same,Population Apoptotic (%),[3],72% and 66%
same,Population Healthy Nuclei (%),[3],88% and 65%
same,Population Hoechst High Intensity Objects (%),[3],0%
same,Population Membrane Permeable-Phenotype (%),[3],2% and 7%
same,Population Mitochondria Different-Phenotype (%),[3],2% and 0%
same,Population Mitotic Cells (%),[3],27% and 33%
same,Population Normal (%),[3],100%
same,Population Pyknosed Nuclei (%),[3],8% and 6%
same,Population Tubulin-Different-Phenotype (%),[3],65% and 39%
same,Population Apoptotic (%),[4],88% and 60%
same,Population Healthy Nuclei (%),[4],59% and 80%
same,Population Hoechst High Intensity Objects (%),[4],0%
same,Population Membrane Permeable-Phenotype (%),[4],20% and 14%
same,Population Mitochondria Different-Phenotype (%),[4],0% and 17%
same,Population Normal (%),[4],100% and 99%
same,Population Pyknosed Nuclei (%),[4],21% and 13%
same,Population Tubulin-Different-Phenotype (%),[4],32% and 46%
same,Population Apoptotic (%),[5],70% and 100%
same,Population Healthy Nuclei (%),[5],88% and 65%
same,Population Hoechst High Intensity Objects (%),[5],0%
same,Population Membrane Permeable-Phenotype (%),[5],2% and 5%
same,Population Mitochondria Different-Phenotype (%),[5],3% and 0%
same,Population Normal (%),[5],99% and 100%
same,Population Pyknosed Nuclei (%),[5],7% and 6%
same,Population Tubulin-Different-Phenotype (%),[5],65% and 47%
same,Population Apoptotic (%),[6],78% and 92%
same,Population Fragmented Nuclei (%),[6],7% and 17%
same,Population Healthy Nuclei (%),[6],74% and 53%
same,Population Hoechst High Intensity Objects (%),[6],0%
same,Population Membrane Permeable-Phenotype (%),[6],25% and 33%
same,Population Mitotic Cells (%),[6],21% and 7%
same,Population Normal (%),[6],100%
same,Population Pyknosed Nuclei (%),[6],17% and 28%
same,Population Tubulin-Different-Phenotype (%),[6],50% and 45%
C=CC(=O)Nc1cccc(C)c1Nc1ncc2cc(-c3c(Cl)c(OC)cc(OC)c3Cl)ccc2n1,Population Apoptotic (%),[1],81% and 76%
same,Population Fragmented Nuclei (%),[1],9% and 3%
same,Population Healthy Nuclei (%),[1],69% and 91%
same,Population Hoechst High Intensity Objects (%),[1],1% and 0%
same,Population Membrane Permeable-Phenotype (%),[1],5% and 0%
same,Population Mitochondria Different-Phenotype (%),[1],0%
same,Population Mitotic Cells (%),[1],18% and 23%
same,Population Normal (%),[1],98% and 100%
same,Population Tubulin-Different-Phenotype (%),[1],75% and 77%
same,Population Apoptotic (%),[2],54% and 69%
same,Population Healthy Nuclei (%),[2],45% and 68%
same,Population Hoechst High Intensity Objects (%),[2],0%
same,Population Membrane Permeable-Phenotype (%),[2],0% and 5%
same,Population Mitochondria Different-Phenotype (%),[2],0% and 9%
same,Population Mitotic Cells (%),[2],45% and 30%
same,Population Normal (%),[2],100%
same,Population Pyknosed Nuclei (%),[2],33% and 26%
same,Population Tubulin-Different-Phenotype (%),[2],80% and 56%
same,Population Apoptotic (%),[3],71% and 50%
same,Population Healthy Nuclei (%),[3],63% and 88%
same,Population Hoechst High Intensity Objects (%),[3],1% and 0%
same,Population Membrane Permeable-Phenotype (%),[3],0% and 1%
same,Population Mitochondria Different-Phenotype (%),[3],0%
same,Population Mitotic Cells (%),[3],28% and 50%
same,Population Normal (%),[3],98% and 100%
same,Population Pyknosed Nuclei (%),[3],18% and 8%
same,Population Tubulin-Different-Phenotype (%),[3],87% and 78%
same,Population Apoptotic (%),[4],86% and 90%
same,Population Fragmented Nuclei (%),[4],17% and 7%
same,Population Healthy Nuclei (%),[4],40% and 54%
same,Population Hoechst High Intensity Objects (%),[4],0%
same,Population Membrane Permeable-Phenotype (%),[4],0% and 1%
same,Population Mitochondria Different-Phenotype (%),[4],0% and 8%
same,Population Mitotic Cells (%),[4],13% and 9%
same,Population Normal (%),[4],100%
same,Population Pyknosed Nuclei (%),[4],42% and 38%
same,Population Tubulin-Different-Phenotype (%),[4],92% and 65%
same,Population Apoptotic (%),[5],70% and 59%
same,Population Fragmented Nuclei (%),[5],10% and 1%
same,Population Healthy Nuclei (%),[5],72% and 88%
same,Population Hoechst High Intensity Objects (%),[5],1% and 0%
same,Population Membrane Permeable-Phenotype (%),[5],4% and 1%
same,Population Mitochondria Different-Phenotype (%),[5],1% and 0%
same,Population Mitotic Cells (%),[5],29% and 40%
same,Population Normal (%),[5],98% and 99%
same,Population Pyknosed Nuclei (%),[5],17% and 9%
same,Population Tubulin-Different-Phenotype (%),[5],90% and 85%
same,Population Apoptotic (%),[6],77% and 93%
same,Population Fragmented Nuclei (%),[6],6% and 9%
same,Population Healthy Nuclei (%),[6],31% and 40%
same,Population Hoechst High Intensity Objects (%),[6],0% and 1%
same,Population Membrane Permeable-Phenotype (%),[6],11% and 10%
same,Population Mitochondria Different-Phenotype (%),[6],11% and 10%
same,Population Normal (%),[6],100% and 98%
same,Population Pyknosed Nuclei (%),[6],62% and 50%
same,Population Tubulin-Different-Phenotype (%),[6],100% and 91%
COC(=O)Nc1nc2c(s1)-c1c(c(-c3cccnc3)nn1-c1ccc(C3(N(C)C)CC3)cc1)CC2.Cl.Cl,Population Apoptotic (%),[1],100% and 85%
same,Population Healthy Nuclei (%),[1],44% and 73%
same,Population Hoechst High Intensity Objects (%),[1],0%
same,Population Mitochondria Different-Phenotype (%),[1],3% and 12%
same,Population Mitotic Cells (%),[1],0% and 14%
same,Population Normal (%),[1],100% and 99%
same,Population Pyknosed Nuclei (%),[1],4% and 13%
same,Population Tubulin-Different-Phenotype (%),[1],51% and 39%
same,Population Apoptotic (%),[2],58% and 63%
same,Population Fragmented Nuclei (%),[2],96% and 73%
same,Population Hoechst High Intensity Objects (%),[2],0%
same,Population Membrane Permeable-Phenotype (%),[2],28% and 26%
same,Population Mitochondria Different-Phenotype (%),[2],7% and 15%
same,Population Mitotic Cells (%),[2],41% and 36%
same,Population Normal (%),[2],100% and 99%
same,Population Pyknosed Nuclei (%),[2],1% and 6%
same,Population Tubulin-Different-Phenotype (%),[2],32% and 49%
same,Total Cell Count,[2],1083 and 863
same,Population Apoptotic (%),[3],83% and 77%
same,Population Healthy Nuclei (%),[3],31% and 74%
same,Population Hoechst High Intensity Objects (%),[3],0% and 1%
same,Population Membrane Permeable-Phenotype (%),[3],5%
same,Population Mitochondria Different-Phenotype (%),[3],0% and 16%
same,Population Mitotic Cells (%),[3],16% and 22%
same,Population Normal (%),[3],100% and 98%
same,Population Pyknosed Nuclei (%),[3],9% and 17%
same,Population Tubulin-Different-Phenotype (%),[3],55% and 39%
same,Population Apoptotic (%),[4],75% and 71%
same,Population Fragmented Nuclei (%),[4],96% and 74%
same,Population Hoechst High Intensity Objects (%),[4],0%
same,Population Membrane Permeable-Phenotype (%),[4],25% and 13%
same,Population Mitochondria Different-Phenotype (%),[4],21% and 20%
same,Population Mitotic Cells (%),[4],25% and 28%
same,Population Normal (%),[4],99%
same,Population Pyknosed Nuclei (%),[4],1% and 8%
same,Population Tubulin-Different-Phenotype (%),[4],40% and 45%
same,Total Cell Count,[4],1253 and 958
same,Population Apoptotic (%),[5],85% and 76%
same,Population Healthy Nuclei (%),[5],31% and 63%
same,Population Hoechst High Intensity Objects (%),[5],0%
same,Population Membrane Permeable-Phenotype (%),[5],19% and 10%
same,Population Mitochondria Different-Phenotype (%),[5],9% and 14%
same,Population Mitotic Cells (%),[5],14% and 23%
same,Population Normal (%),[5],100% and 99%
same,Population Pyknosed Nuclei (%),[5],10% and 28%
same,Population Tubulin-Different-Phenotype (%),[5],66% and 45%
same,Population Apoptotic (%),[6],66% and 70%
same,Population Fragmented Nuclei (%),[6],95% and 76%
same,Population Hoechst High Intensity Objects (%),[6],0%
same,Population Membrane Permeable-Phenotype (%),[6],13% and 23%
same,Population Mitochondria Different-Phenotype (%),[6],13% and 26%
same,Population Mitotic Cells (%),[6],33% and 30%
same,Population Normal (%),[6],100% and 99%
same,Population Pyknosed Nuclei (%),[6],2% and 10%
same,Population Tubulin-Different-Phenotype (%),[6],50% and 51%
same,Total Cell Count,[6],1346 and 1010
CS(=O)(=O)c1ccc(C(=O)Nc2cc(F)c(F)c(COc3cc(F)c(Br)cc3CN3CC[C@H](O)C3)c2)c(Cl)c1.O=CO,Population Apoptotic (%),[1],71% and 68%
same,Population Hoechst High Intensity Objects (%),[1],0%
same,Population Normal (%),[1],100%
same,Population Apoptotic (%),[2],51% and 52%
same,Population Healthy Nuclei (%),[2],28%
same,Population Hoechst High Intensity Objects (%),[2],0%
same,Population Normal (%),[2],99% and 100%
same,Population Apoptotic (%),[3],60% and 78%
same,Population Hoechst High Intensity Objects (%),[3],0%
same,Population Normal (%),[3],100%
same,Population Apoptotic (%),[4],88% and 86%
same,Population Hoechst High Intensity Objects (%),[4],0%
same,Population Normal (%),[4],100% and 99%
same,Population Apoptotic (%),[5],60% and 89%
same,Population Healthy Nuclei (%),[5],85%
same,Population Hoechst High Intensity Objects (%),[5],1% and 0%
same,Population Normal (%),[5],98% and 100%
same,Population Apoptotic (%),[6],98% and 90%
same,Population Healthy Nuclei (%),[6],14% and 6%
same,Population Hoechst High Intensity Objects (%),[6],1% and 3%
same,Population Normal (%),[6],98% and 96%
